# “And” between values parts separate entries of the source, which are not always exact repeats. Identical values can stand only once.
# Tested on: Fibroblast
# Assay: Multiplex assay against human fibroblast
# Type: toxicity, cell-based
# Summary of the method: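 Tubulin, mitochondrial-mass and membrane-permeability phenotypes are per cents of healthy-nucleus cells. Cells were gated by CellPathfinder machine learning into Hoechst high-intensity objects or normal cells, normal cells into healthy, pyknosed or fragmented nuclei, and pyknosed cells into mitotic or apoptotic. Before that, live cells stained at seeding with Hoechst33342, BioTracker Green Microtubule Cytoskeleton Dye, MitoTracker Red and Annexin V Alexa Fluor 680 were imaged on a CQ1 microscope at 37°C and 5% CO2 after compound addition.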
# [1] = 12 h, 1 µM, compound concentration 1 uM
# [2] = 12 h, 10 µM, compound concentration 10 uM
# [3] = 24 h, 1 µM, compound concentration 1 uM
# [4] = 24 h, 10 µM, compound concentration 10 uM
# [5] = 48 h, 1 µM, compound concentration 1 uM
# [6] = 48 h, 10 µM, compound concentration 10 uM
smiles,measurement,setting,value
CCCC(CCC)C(=O)O [VALPROIC ACID],Population Apoptotic (%),[1],42% and 57%
same,Population Fragmented Nuclei (%),[1],13% and 20%
same,Population Healthy Nuclei (%),[1],65% and 47%
same,Population Hoechst High Intensity Objects (%),[1],3% and 8%
same,Population Membrane Permeable-Phenotype (%),[1],2% and 10%
same,Population Mitotic Cells (%),[1],57% and 42%
same,Population Normal (%),[1],96% and 91%
same,Population Pyknosed Nuclei (%),[1],21% and 31%
same,Population Tubulin-Different-Phenotype (%),[1],27% and 49%
same,Population Apoptotic (%),[2],30% and 43%
same,Population Fragmented Nuclei (%),[2],29% and 16%
same,Population Healthy Nuclei (%),[2],60% and 53%
same,Population Hoechst High Intensity Objects (%),[2],4% and 2%
same,Population Membrane Permeable-Phenotype (%),[2],1% and 4%
same,Population Mitochondria Different-Phenotype (%),[2],3% and 8%
same,Population Mitotic Cells (%),[2],70% and 56%
same,Population Normal (%),[2],95% and 97%
same,Population Tubulin-Different-Phenotype (%),[2],16% and 41%
same,Population Apoptotic (%),[3],42% and 48%
same,Population Fragmented Nuclei (%),[3],11% and 22%
same,Population Healthy Nuclei (%),[3],69% and 53%
same,Population Hoechst High Intensity Objects (%),[3],5% and 7%
same,Population Membrane Permeable-Phenotype (%),[3],1% and 3%
same,Population Mitochondria Different-Phenotype (%),[3],2% and 7%
same,Population Mitotic Cells (%),[3],57% and 51%
same,Population Normal (%),[3],95% and 92%
same,Population Pyknosed Nuclei (%),[3],19% and 24%
same,Population Tubulin-Different-Phenotype (%),[3],22% and 54%
same,Population Apoptotic (%),[4],50% and 38%
same,Population Fragmented Nuclei (%),[4],27% and 30%
same,Population Healthy Nuclei (%),[4],66% and 46%
same,Population Hoechst High Intensity Objects (%),[4],6% and 3%
same,Population Membrane Permeable-Phenotype (%),[4],0% and 5%
same,Population Mitochondria Different-Phenotype (%),[4],1% and 4%
same,Population Mitotic Cells (%),[4],50% and 61%
same,Population Normal (%),[4],93% and 96%
same,Population Tubulin-Different-Phenotype (%),[4],21% and 41%
same,Population Apoptotic (%),[5],55% and 48%
same,Population Fragmented Nuclei (%),[5],18% and 36%
same,Population Healthy Nuclei (%),[5],66% and 44%
same,Population Hoechst High Intensity Objects (%),[5],7%
same,Population Membrane Permeable-Phenotype (%),[5],0% and 4%
same,Population Mitochondria Different-Phenotype (%),[5],1% and 7%
same,Population Mitotic Cells (%),[5],44% and 51%
same,Population Normal (%),[5],92%
same,Population Pyknosed Nuclei (%),[5],14% and 19%
same,Population Tubulin-Different-Phenotype (%),[5],19% and 55%
same,Population Apoptotic (%),[6],60%
same,Population Fragmented Nuclei (%),[6],30% and 33%
same,Population Healthy Nuclei (%),[6],60% and 51%
same,Population Hoechst High Intensity Objects (%),[6],1% and 5%
same,Population Membrane Permeable-Phenotype (%),[6],0% and 6%
same,Population Mitochondria Different-Phenotype (%),[6],1% and 5%
same,Population Mitotic Cells (%),[6],40% and 39%
same,Population Normal (%),[6],98% and 94%
same,Population Pyknosed Nuclei (%),[6],8% and 15%
same,Population Tubulin-Different-Phenotype (%),[6],18% and 46%
Cc1cc(-c2ccc3c(c2)CC[C@H]3N2CC3(CCN(C(=O)Cc4cn5cc(C)sc5n4)CC3)C2)ncn1 [PF-5190457],Population Apoptotic (%),[1],29% and 30%
same,Population Fragmented Nuclei (%),[1],16% and 18%
same,Population Healthy Nuclei (%),[1],71% and 46%
same,Population Hoechst High Intensity Objects (%),[1],4%
same,Population Membrane Permeable-Phenotype (%),[1],1% and 9%
same,Population Mitochondria Different-Phenotype (%),[1],5% and 0%
same,Population Mitotic Cells (%),[1],70%
same,Population Normal (%),[1],96% and 95%
same,Population Tubulin-Different-Phenotype (%),[1],24% and 48%
same,Total Cell Count,[1],150 and 121
same,Population Apoptotic (%),[2],36% and 45%
same,Population Fragmented Nuclei (%),[2],17% and 20%
same,Population Healthy Nuclei (%),[2],63% and 55%
same,Population Hoechst High Intensity Objects (%),[2],4% and 1%
same,Population Membrane Permeable-Phenotype (%),[2],1% and 6%
same,Population Mitochondria Different-Phenotype (%),[2],5% and 4%
same,Population Mitotic Cells (%),[2],63% and 54%
same,Population Normal (%),[2],95% and 98%
same,Population Pyknosed Nuclei (%),[2],18% and 24%
same,Population Tubulin-Different-Phenotype (%),[2],38% and 56%
same,Total Cell Count,[2],186 and 138
same,Population Fragmented Nuclei (%),[3],19% and 23%
same,Population Healthy Nuclei (%),[3],72% and 43%
same,Population Hoechst High Intensity Objects (%),[3],2% and 3%
same,Population Membrane Permeable-Phenotype (%),[3],1% and 5%
same,Population Mitochondria Different-Phenotype (%),[3],4% and 5%
same,Population Mitotic Cells (%),[3],45% and 84%
same,Population Normal (%),[3],97% and 96%
same,Population Tubulin-Different-Phenotype (%),[3],26% and 54%
same,Total Cell Count,[3],141 and 126
same,Population Apoptotic (%),[4],44% and 53%
same,Population Fragmented Nuclei (%),[4],19% and 25%
same,Population Healthy Nuclei (%),[4],64% and 49%
same,Population Hoechst High Intensity Objects (%),[4],3% and 5%
same,Population Membrane Permeable-Phenotype (%),[4],0% and 1%
same,Population Mitochondria Different-Phenotype (%),[4],6% and 7%
same,Population Mitotic Cells (%),[4],55% and 46%
same,Population Normal (%),[4],96% and 94%
same,Population Pyknosed Nuclei (%),[4],16% and 25%
same,Population Tubulin-Different-Phenotype (%),[4],37% and 60%
same,Total Cell Count,[4],180 and 134
same,Population Apoptotic (%),[5],78% and 34%
same,Population Fragmented Nuclei (%),[5],30% and 32%
same,Population Healthy Nuclei (%),[5],59% and 47%
same,Population Hoechst High Intensity Objects (%),[5],6% and 2%
same,Population Mitochondria Different-Phenotype (%),[5],2% and 6%
same,Population Normal (%),[5],93% and 97%
same,Population Pyknosed Nuclei (%),[5],9% and 20%
same,Population Tubulin-Different-Phenotype (%),[5],23% and 68%
same,Total Cell Count,[5],157 and 132
same,Population Apoptotic (%),[6],63% and 62%
same,Population Fragmented Nuclei (%),[6],22% and 30%
same,Population Healthy Nuclei (%),[6],66% and 51%
same,Population Hoechst High Intensity Objects (%),[6],6% and 1%
same,Population Membrane Permeable-Phenotype (%),[6],0% and 5%
same,Population Mitochondria Different-Phenotype (%),[6],12% and 14%
same,Population Mitotic Cells (%),[6],36% and 37%
same,Population Normal (%),[6],93% and 98%
same,Population Pyknosed Nuclei (%),[6],10% and 18%
same,Population Tubulin-Different-Phenotype (%),[6],37% and 64%
same,Total Cell Count,[6],192 and 135
COCCNc1nc2ccc(C#CC3(O)CCCCC3)cc2n1-c1ccnc(N)n1,Population Apoptotic (%),[1],15.09% and 20.51%
same,Population Fragmented Nuclei (%),[1],19.05% and 7.25%
same,Population Healthy Nuclei (%),[1],44.9% and 73.91%
same,Population Hoechst High Intensity Objects (%),[1],0%
same,Population Membrane Permeable-Phenotype (%),[1],4.55% and 1.96%
same,Population Mitochondria Different-Phenotype (%),[1],9.09% and 12.42%
same,Population Mitotic Cells (%),[1],84.91% and 79.49%
same,Population Normal (%),[1],100%
same,Population Pyknosed Nuclei (%),[1],36.05% and 18.84%
same,Population Tubulin-Different-Phenotype (%),[1],18.18% and 27.45%
same,Total Cell Count,[1],147 and 207
same,Population Apoptotic (%),[2],2.5% and 7.32%
same,Population Fragmented Nuclei (%),[2],15.71% and 12.57%
same,Population Healthy Nuclei (%),[2],46.19% and 64%
same,Population Hoechst High Intensity Objects (%),[2],0%
same,Population Membrane Permeable-Phenotype (%),[2],7.22% and 1.79%
same,Population Mitochondria Different-Phenotype (%),[2],27.84% and 21.43%
same,Population Mitotic Cells (%),[2],97.5% and 92.68%
same,Population Normal (%),[2],100%
same,Population Pyknosed Nuclei (%),[2],38.1% and 23.43%
same,Population Tubulin-Different-Phenotype (%),[2],56.7% and 54.46%
same,Total Cell Count,[2],210 and 175
same,Population Apoptotic (%),[3],9.76% and 17.39%
same,Population Fragmented Nuclei (%),[3],9.09% and 9.43%
same,Population Healthy Nuclei (%),[3],62.24% and 79.72%
same,Population Hoechst High Intensity Objects (%),[3],0%
same,Population Membrane Permeable-Phenotype (%),[3],3.37% and 5.33%
same,Population Mitochondria Different-Phenotype (%),[3],11.24% and 10.06%
same,Population Mitotic Cells (%),[3],90.24% and 82.61%
same,Population Normal (%),[3],100%
same,Population Pyknosed Nuclei (%),[3],28.67% and 10.85%
same,Population Tubulin-Different-Phenotype (%),[3],19.1% and 25.44%
same,Total Cell Count,[3],143 and 212
same,Population Apoptotic (%),[4],12.33% and 20.59%
same,Population Fragmented Nuclei (%),[4],14.35% and 10.86%
same,Population Healthy Nuclei (%),[4],51.85% and 69.71%
same,Population Hoechst High Intensity Objects (%),[4],0%
same,Population Membrane Permeable-Phenotype (%),[4],3.57% and 1.64%
same,Population Mitochondria Different-Phenotype (%),[4],25% and 18.03%
same,Population Mitotic Cells (%),[4],87.67% and 79.41%
same,Population Normal (%),[4],100%
same,Population Pyknosed Nuclei (%),[4],33.8% and 19.43%
same,Population Tubulin-Different-Phenotype (%),[4],66.96% and 65.57%
same,Total Cell Count,[4],216 and 175
same,Population Apoptotic (%),[5],22.22% and 37.5%
same,Population Fragmented Nuclei (%),[5],10.74% and 6.49%
same,Population Healthy Nuclei (%),[5],77.18% and 86.58%
same,Population Hoechst High Intensity Objects (%),[5],0%
same,Population Membrane Permeable-Phenotype (%),[5],1.74% and 2.5%
same,Population Mitotic Cells (%),[5],77.78% and 62.5%
same,Population Normal (%),[5],100%
same,Population Pyknosed Nuclei (%),[5],12.08% and 6.93%
same,Population Tubulin-Different-Phenotype (%),[5],10.43% and 26.5%
same,Total Cell Count,[5],149 and 231
same,Population Apoptotic (%),[6],11.43% and 24%
same,Population Fragmented Nuclei (%),[6],12.66% and 9.66%
same,Population Healthy Nuclei (%),[6],72.57% and 76.14%
same,Population Hoechst High Intensity Objects (%),[6],0%
same,Population Membrane Permeable-Phenotype (%),[6],2.91% and 5.97%
same,Population Mitochondria Different-Phenotype (%),[6],18.02% and 10.45%
same,Population Mitotic Cells (%),[6],88.57% and 76%
same,Population Normal (%),[6],100%
same,Population Pyknosed Nuclei (%),[6],14.77% and 14.2%
same,Population Tubulin-Different-Phenotype (%),[6],42.44% and 58.96%
same,Total Cell Count,[6],237 and 176
